In ChEMBL document CHEMBL3421557, “Sesamol reduces the atherogenicity of electronegative L5 LDL in vivo and in vitro” (J Nat Prod, 2015):
The source made the active and inactive calls. The rule behind the calls is not given here.

Tests used:
Syrian golden hamster [1] = experiment: Antiatherogenic activity in high-fat diet fed Syrian hamster assessed as decrease in plasma low-density lipoprotein cholesterol level at 50 to 100 mg/kg, po administered for 16 weeks by automated analyzer relative to high-fat diet fed control; assay type: functional, organism-based; conditions: Mesocricetus auratus
How it was run: (§1)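 High-fat-diet hamsters gavaged 50 or 100 mg/kg in 0.5% CMC for 16 weeks (n = 8/group); chow and HFD controls received vehicle. Serum from fasted blood (3000g, 10 min) was assayed for TC, TG, VLDL-C, LDL-C and HDL-C with enzymatic kits on an automated analyzer. Mean ± SD, Student's t-test versus HFD group.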

Syrian golden hamster [2] = experiment: Toxicity in high-fat diet fed Syrian hamster assessed as change in body weight at 50 to 100 mg/kg, po administered for 16 weeks measured over 22 weeks; assay type: organism-based, Mesocricetus auratus; set-up: dose 50-100 mg/kg, route oral; conditions: in vivo, 3696 h
[3] = target: T1, Nitric oxide synthase 3 (Homo sapiens) (UniProt P29474); experiment: Induction of eNOS phosphorylation in HAEC at 3 uM after 60 to 240 mins by Western blot analysis
T1 sequence (whole entry): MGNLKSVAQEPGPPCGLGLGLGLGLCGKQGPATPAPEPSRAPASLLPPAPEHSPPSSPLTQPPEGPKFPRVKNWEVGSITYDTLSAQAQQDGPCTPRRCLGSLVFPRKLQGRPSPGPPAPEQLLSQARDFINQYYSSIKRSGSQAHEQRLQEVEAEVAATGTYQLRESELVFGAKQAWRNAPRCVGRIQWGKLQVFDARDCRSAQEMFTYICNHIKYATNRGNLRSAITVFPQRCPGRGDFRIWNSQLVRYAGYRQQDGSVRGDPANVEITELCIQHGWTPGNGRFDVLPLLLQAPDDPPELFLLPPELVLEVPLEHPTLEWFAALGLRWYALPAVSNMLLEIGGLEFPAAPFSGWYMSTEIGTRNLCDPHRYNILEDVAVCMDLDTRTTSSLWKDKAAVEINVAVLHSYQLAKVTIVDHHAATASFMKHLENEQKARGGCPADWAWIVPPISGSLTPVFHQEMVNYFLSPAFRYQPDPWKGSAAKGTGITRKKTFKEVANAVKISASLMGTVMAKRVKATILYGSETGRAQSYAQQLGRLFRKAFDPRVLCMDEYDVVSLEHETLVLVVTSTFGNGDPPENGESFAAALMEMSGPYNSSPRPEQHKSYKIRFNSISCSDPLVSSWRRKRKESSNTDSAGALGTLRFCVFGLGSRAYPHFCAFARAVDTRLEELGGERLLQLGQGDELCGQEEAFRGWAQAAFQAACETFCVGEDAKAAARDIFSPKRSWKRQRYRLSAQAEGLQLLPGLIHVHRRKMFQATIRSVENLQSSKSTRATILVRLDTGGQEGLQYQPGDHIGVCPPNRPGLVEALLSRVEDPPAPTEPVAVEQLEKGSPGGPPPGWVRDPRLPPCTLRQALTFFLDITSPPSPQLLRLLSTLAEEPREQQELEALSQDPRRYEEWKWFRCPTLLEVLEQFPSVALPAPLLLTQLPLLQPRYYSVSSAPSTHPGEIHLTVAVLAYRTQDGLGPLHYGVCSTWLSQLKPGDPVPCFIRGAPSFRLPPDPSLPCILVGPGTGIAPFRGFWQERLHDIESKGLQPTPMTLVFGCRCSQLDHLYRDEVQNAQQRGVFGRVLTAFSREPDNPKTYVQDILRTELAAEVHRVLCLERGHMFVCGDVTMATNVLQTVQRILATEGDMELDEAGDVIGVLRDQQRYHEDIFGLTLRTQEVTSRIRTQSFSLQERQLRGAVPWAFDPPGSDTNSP
How it was run: (§2)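 HAECs treated with 3 µM agent or vehicle (0.1% DMSO) for 10, 30, 60, 120 and 240 min. Lysates were immunoblotted for p-eNOS and p-Akt, normalized to total eNOS or Akt relative to vehicle control. Densitometry, 4 independent experiments, mean ± SD, Student's t-test.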

Syrian golden hamster [4] = experiment: Toxicity in high-fat diet fed Syrian hamster assessed as mortality at 50 to 100 mg/kg, po administered for 16 weeks measured over 22 weeks; assay type: organism-based, Mesocricetus auratus; set-up: dose 50-100 mg/kg, route oral; conditions: in vivo, 3696 h
Syrian golden hamster [5] = experiment: Antiatherogenic activity in high-fat diet fed Syrian hamster assessed as decrease in plasma trigylceride level at 50 to 100 mg/kg, po administered for 16 weeks by automated analyzer relative to high-fat diet fed control; assay type: functional, organism-based; conditions: Mesocricetus auratus; how it was run: as §1
[6] = target: Oxidized low-density lipoprotein receptor 1 (Homo sapiens) (UniProt P78380); experiment: Inhibition of L5-activated LOX1-induced p38 MAPK phosphorylation in HAEC preincubated for 30 mins followed by L5 induction measured after 120 mins by Western blot analysis
How it was run: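 HAECs pretreated 30 min with TS92 anti-LOX-1 antibody (10 µg/mL), SB203580 (2 µM) or vehicle, then ± L5 or L1 control (50 µg/mL) for 120 min. Phospho-p38 immunoblot normalized to total p38. Densitometry, 4 experiments, mean ± SD.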

Homo sapiens [7] = species: Homo sapiens; experiment: Induction of Akt phosphorylation in HAEC at 3 uM measured at 30 mins by Western blot analysis in presence of wortmannin and Akt inhibitor
How it was run: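 HAECs pretreated 30 min with vehicle (0.1% DMSO), 20 nM wortmannin or 2 nM Akt inhibitor, then ± 3 µM agent for 30 min. p-Akt and p-eNOS were immunoblotted and normalized to β-actin relative to vehicle control. Densitometry, n = 4 independent experiments, mean ± SD, t-test.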

Syrian golden hamster [8] = experiment: Antiatherogenic activity in high-fat diet fed po dosed Syrian hamster assessed as decrease in plasma L5 level administered for 16 weeks by fast protein liquid chromatographic analysis; assay type: functional, organism-based; conditions: Mesocricetus auratus
Homo sapiens [9] = species: Homo sapiens; experiment: Induction of Akt phosphorylation in HAEC at 3 uM after 10 to 30 mins by Western blot analysis; how it was run: as §2
Homo sapiens [10] = species: Homo sapiens; experiment: Induction of Akt phosphorylation in HAEC at 3 uM after 60 to 240 mins by Western blot analysis; how it was run: as §2
Syrian golden hamster [11] = experiment: Antiatherogenic activity in high-fat diet fed Syrian hamster assessed as decrease in plasma very-low-density lipoprotein cholesterol level at 50 to 100 mg/kg, po administered for 16 weeks by automated analyzer relative to high-fat diet fed control; assay type: functional, organism-based; conditions: Mesocricetus auratus; how it was run: as §1
Syrian golden hamster [12] = experiment: Antiatherogenic activity in high-fat diet fed po dosed Syrian hamster assessed as decrease in total LDL electronegativity administered for 16 weeks by agarose gel electrophoresis; assay type: functional, organism-based; conditions: Mesocricetus auratus
How it was run: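 Total LDL from hamsters fed 16 weeks as chow, HFD, or HFD plus 50 or 100 mg/kg by gavage in 0.5% CMC. LDL isolated by KBr ultracentrifugation with EDTA and nitrogen protection. Samples of 2.5 µg run on 0.7% agarose (90 mM Tris/90 mM boric acid, pH 8.2) at 100 V for 1.4 h to assess electronegativity.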

Homo sapiens [13] = species: Homo sapiens; experiment: Activation of PI3K/Akt/eNOS signaling in HAEC assessed as inhibition of L5-induced caspase-3 activation preincubated for 30 mins followed by L5 induction measured after 24 hrs by Western blot analysis in presence of PI3K inhibitor wortmannin, Akt inhibitor, eNOS inhibitor L-NAME
How it was run: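 Primary HAECs (passage 3–4, 2% FBS complete medium) pretreated 30 min with vehicle (0.1% DMSO) or L-NAME (0.1 mM), then 3 µM test agent 30 min, then ± L5 (50 µg/mL) 24 h. Active caspase-3 measured by immunoblot on 50 µg lysate, normalized to β-actin relative to vehicle control. Densitometry, n = 4, mean ± SD, Student's t-test.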

[14] = target: MAP kinase p38 (Homo sapiens) (UniProt O15264+Q15759+Q16539+P53778); experiment: Activation of PI3K/Akt/eNOS signaling in HAEC assessed as inhibition of L5-induced p38 MAPK phosphorylation preincubated for 30 mins followed by L5 induction measured after 120 mins by Western blot analysis in presence of PI3K inhibitor wortmannin, Akt inhibitor, eNOS inhibitor L-NAME; assay type: protein assay
How it was run: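 HAECs pretreated 30 min with vehicle (0.1% DMSO), wortmannin (20 nM), Akt inhibitor (2 nM) or L-NAME (0.1 mM), then ± agent (0.3, 1 or 3 µM) 30 min, then L5 (50 µg/mL) 120 min. Phospho-p38 MAPK immunoblot normalized to total p38 MAPK relative to vehicle control. Densitometry, 4 independent experiments, mean ± SD, t-test.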

With `Oc1ccc2c(c1)OCO2` the Activity (Syrian golden hamster [1]) was “Active”, the Activity (Syrian golden hamster [2]) was “Non-toxic” and the Activity [3] was “inactive”. The Activity (Syrian golden hamster [4]) was “Non-toxic”, the Activity (Syrian golden hamster [5]) was “Active” and the inhibition [6] was “Dose-dependent effect”. The Activity (Homo sapiens [7]) was “inactive”, the Activity (Syrian golden hamster [8]) was “Dose-dependent effect” and the Activity (Homo sapiens [9]) was “Active”. For the same molecule, the Activity (Homo sapiens [10]) was “inactive”, the Activity (Syrian golden hamster [11]) was “Active” and the Activity (Syrian golden hamster [12]) was “Dose-dependent effect”. The inhibition (Homo sapiens [13]) was “inactive” and the inhibition [14] was “inactive”.
